Measured values: ChEMBL document CHEMBL1134414, “Synthesis, antitumor cytotoxicity, and DNA-binding of novel N-5,2-di(omega-aminoalkyl)-2,6-dihydropyrazolo[3,4,5-kl]acridine-5-carboxamides” (J Med Chem, 2001)

Tested on: Nucleic Acid
Assay: Apparent equilibrium constant for binding to calf thymus DNA by competitive displacement fluorometric assay
Format: functional
Conditions: Bos taurus

Structure (SMILES) | K app
O=C1c2c(O)ccc(O)c2C(=O)c2c(NCCNCCO)ccc(NCCNCCO)c21 | 3.41e+08 M⁻¹

Tested on: HT-29
Assay: Concentration required to inhibit cell growth by 50% in vitro against Human colon adenocarcinoma cell line
Format: functional, cell-based
Conditions: not given
Method in brief: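 HT29 cells seeded at 2.5×10^4 cells/mL and exposed to drug continuously for 144 h. Assays run in triplicate.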

IC50 | Structure (SMILES)
910 nM | CN(C)CCNC(=O)c1ccc2c3c(c4cc(N)ccc4nc13)NN2CCN(C)C
560 nM | O=C(NCCNCCO)c1ccc2c3c(c4ccccc4nc13)NN2CCN1CCCCC1
360 nM | CN(C)CCNC(=O)c1ccc2c3c(c4cc([N+](=O)[O-])ccc4nc13)NN2CCN1CCCC1
1800 nM | CN(C)CCCN1Nc2c3cc(O)ccc3nc3c(C(=O)NCCN(C)C)ccc1c23
600 nM | CN(C)CCCNC(=O)c1ccc2c3c(c4ccccc4nc13)NN2CCN(C)C
600 nM | CN(C)CCNC(=O)c1ccc2c3c(c4cc(O)ccc4nc13)NN2CCN(C)C
300 nM | CN(C)CCN1Nc2c3ccccc3nc3c(C(=O)NCCN)ccc1c23
210 nM | CN(C)CCNC(=O)c1ccc2c3c(c4ccccc4nc13)NN2CCN(C)C
1700 nM | O=C(NCCNCCO)c1ccc2c3c(c4ccccc4nc13)NN2CCN1CCCC1
410 nM | CCN(CC)CCNC(=O)c1ccc2c3c(c4ccccc4nc13)NN2CCN(CC)CC
3.9 nM | CN(C)CCNC(=O)c1ccc2c3c(c4cc([N+](=O)[O-])ccc4nc13)NN2CCN(C)C

More lines, now with the values behind:

Structure (SMILES) | IC50
CN(C)CCN1Nc2c3ccccc3nc3c(C(=O)NCCNCCO)ccc1c23 | 560 nM
CN(C)CCCN1Nc2c3ccccc3nc3c(C(=O)NCCN(C)C)ccc1c23 | 250 nM
COc1ccc2c(c1)-c1nn(CCN(C)C)c3ccc(C(=O)NCCN(C)C)c(c13)N2 | 120 nM
CN(C)CCCNC(=O)c1ccc2c3c(c4ccccc4nc13)NN2CCCN(C)C | 2300 nM
O=C(NCCN1CCCCC1)c1ccc2c3c(c4ccccc4nc13)NN2CCN1CCCCC1 | 450 nM
COc1ccc2c(c1)-c1nn(CCN3CCCC3)c3ccc(C(=O)NCCN(C)C)c(c13)N2 | 400 nM
COc1ccc2c(c1)-c1nn(CCN3CCCCC3)c3ccc(C(=O)NCCN(C)C)c(c13)N2 | 260 nM
CN(C)CCNC(=O)c1ccc2c3c(c4ccccc4nc13)NN2CCN1CCCC1 | 190 nM
CN(C)CCNC(=O)c1ccc2c3c(c4cc(O)ccc4nc13)NN2CCN1CCCCC1 | 630 nM
CN(C)CCNC(=O)c1ccc2c3c(c4cc(O)ccc4nc13)NN2CCN1CCCC1 | 910 nM
COc1ccc2c(c1)-c1nn(CCCN(C)C)c3ccc(C(=O)NCCN(C)C)c(c13)N2 | 490 nM
CN(C)CCNC(=O)c1ccc2c3c(c4ccccc4nc13)NN2CCN1CCCCC1 | 210 nM
CN(C)CCNC(=O)c1ccc2c3c(c4cc(N)ccc4nc13)NN2CCN1CCCCC1 | 170 nM
CN(C)CCNC(=O)c1ccc2c3c(c4cc([N+](=O)[O-])ccc4nc13)NN2CCN1CCCCC1 | 31 nM
